Data set [1] deals with Human immunodeficiency virus 2. Kind of data set: Antiviral activity against HIV2 ROD infected in human MT4 cells assessed as inhibition of virus-induced cytopathic effect by MTT assay. The format is functional, organism-based. A digest of the protocol:
(§1)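 Infected MT-4 cells (HIV-1 IIIB or HIV-2 ROD), protection from viral cytopathic effect read by MTT assay; EC50 = concentration giving 50% inhibition of cytopathic effect. CC50 from mock-infected MT-4 cells.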

In another data set the test system is CEM-SS. Kind of data set: (§2) Cytotoxicity against human CEM-SS cells. To be noted: cem-ss. The format is cell-based. A digest of the protocol: (§3)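 Mock-infected CEM-SS cells, handled alongside the XTT antiviral assay. CC50 is the concentration causing death of 50% of cells.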
The subject of another data set is Plasma. Put plainly: (§4) Stability in rat plasma. The format is ADME, cell-free. A digest of the protocol: (§5)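 Compound incubated in reconstituted rat plasma with 1,1-diphenylethylene internal standard; remaining compound quantified by reversed-phase C18 HPLC, 8:2 acetonitrile-water, column at room temperature; half-life per replicate from regression of concentration versus time, averaged over two replicates.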

Data set [2] relates to Human immunodeficiency virus 1. Put plainly: Antiviral activity against NNRTI-resistant HIV1 NL4-3 with reverse transcriptase Y181C mutation infected in human CEM-SS cells assessed as inhibition of virus-induced cytopathic effect by XTT assay. The format is functional, organism-based. The settings on record: Human immunodeficiency virus 1, NL4-3, CEM-SS. The essentials:
(§6)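 XTT cytoprotection readout in CEM-SS cells infected with HIV-1 RF or with HIV-1 NL4-3 carrying RT K103N or Y181C. EC50 is the concentration giving 50% inhibition of virus-induced cytopathic effect.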

Data set [3] relates to Human immunodeficiency virus 1. Put plainly: Antiviral activity against HIV1 RF infected in human CEM-SS cells assessed as inhibition of virus-induced cytopathic effect by XTT assay. In kind it is functional, organism-based. To be noted: Human immunodeficiency virus 1, RF. The essentials: as §6
In data set [4] the target is Human immunodeficiency virus type 1 reverse transcriptase (Human immunodeficiency virus 1, UniProt Q72547). Kind of data set: Inhibition of HIV1 reverse transcriptase p66/p51 using poly(rC)-oligo)dG) as template. A digest of the protocol: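 Purified recombinant HIV-1 RT p66/51 heterodimer; poly(rC)·oligo(dG) homopolymer template/primer; activity measured as 32P-labeled […] incorporated into nascent DNA across increasing inhibitor concentrations; IC50 derived.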

Data set [5] relates to Human immunodeficiency virus 1. Put plainly: Antiviral activity against NNRTI-resistant HIV1 NL4-3 with reverse transcriptase K103N mutation infected in human CEM-SS cells assessed as inhibition of virus-induced cytopathic effect by XTT assay. The settings on record: Human immunodeficiency virus 1, NL4-3, CEM-SS. The format is functional, organism-based. The essentials:
as §6

Data set [6] relates to Human immunodeficiency virus 1. Kind of data set: Antiviral activity against HIV1 3B infected in human MT4 cells assessed as inhibition of virus-induced cytopathic effect by MTT assay. The format is functional, organism-based. To be noted: Human immunodeficiency virus 1, 3B. The essentials: as §1
The next data set has as its system MT4. Kind of data set: (§7) Cytotoxicity against human MT4 cells. The format is cell-based. The settings on record: mt4. The essentials: (§8)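 Mock-infected MT-4 cells, handled alongside the MTT antiviral assay run with HIV-1 IIIB and HIV-2 ROD. CC50 is the concentration causing death of 50% of cells.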
A short description of data set [7]: as §2. In kind it is cell-based. To be noted: CEM-SS cells. The essentials:
as §3

A short description of data set [8]: as §4. The format is ADME, cell-free. The essentials:
as §5

Data set [9] can be described thus: as §7. The settings on record: MT4 cells. The format is cell-based. The essentials:
as §8

In the case of `COC(=O)CCC/C=C(\c1cc(C)c(OC)c(C(=O)OC)c1)c1cc(C)c2oc(=O)n(C)c2c1`, the half-maximal effective concentration (EC50) entry in [1] is on record as “Not Active”.
With `COc1c(C)cc(/C(=C\CCCc2nnc(C)o2)c2cc(C)c3oc(=O)n(C)c3c2)cc1C(=O)SC`, the CC50 with CEM-SS was 3000 nM; in the data set on MT4, 3900 nM. Moreover, in the data set on Plasma, the t1/2 was found to be 238 min. Further, the EC50 entry in data set [1] is “Not Active”; in data set [2], greater than 100000 nM; in data set [3], 70 nM; in data set [5], greater than 100000 nM; in data set [6], 180 nM. Moreover, the half-maximal inhibitory concentration (IC50) in [4] was less than 1 nM.
As to `Cc1ccnc2c1NC(=O)c1cccnc1N2C1CC1` [NEVIRAPINE], the 50% effective concentration (EC50) was determined as 800 nM in [2] and 600 nM in data set [5].
`COC(=O)CCCC=C(c1cc(C#N)c(OC)c(C(=O)OC)c1)c1cc(C#N)c(OC)c(C(=O)OC)c1`: the cytotoxic concentration (CC50) was 17000 nM in data set [7] and greater than 100000 nM in data set [9]. Further, in data set [8], the half-life turned out to be 12.4 min. In addition, the EC50 result was “Not Active” in data set [1] and 700 nM in data set [3].
`COC(=O)CCCC=C(c1cc(Br)c(OC)c(C(=O)OC)c1)c1cc(Br)c(OC)c(C(=O)OC)c1`: the EC50 entry in data set [1] is “Not Active”; in [2] it was 6100 nM; in data set [3] it was 100 nM; in data set [5] it was 420 nM.

Source of the values: ChEMBL document CHEMBL1154166, “Crystallographic study of a novel subnanomolar inhibitor provides insight on the binding interactions of alkenyldiarylmethanes with human immunodeficiency virus-1 reverse transcriptase” (J Med Chem, 2009).
